From ChEMBL document CHEMBL2016448, “Discovery of new piperidine amide triazolobenzodiazepinones as intestinal-selective CCK1 receptor agonists” (Bioorg Med Chem Lett, 2012)
pEC50, pIC50: −log10 of the molar value.

Legend:
[1] = Lipophilicity, log D of the compound at pH 7.4; assay type: physicochemical; details: buffer
[2] = biological target: T1, Cholecystokinin receptor type A (Homo sapiens, UniProt P32238); test: Agonist activity at human CCK1 receptor assessed as increase in CCK8-induced calcium release incubated in dark for 30 mins followed by light incubation for 30 mins measured by FLIPR assay; assay type: functional
T1 sequence (P32238 whole entry): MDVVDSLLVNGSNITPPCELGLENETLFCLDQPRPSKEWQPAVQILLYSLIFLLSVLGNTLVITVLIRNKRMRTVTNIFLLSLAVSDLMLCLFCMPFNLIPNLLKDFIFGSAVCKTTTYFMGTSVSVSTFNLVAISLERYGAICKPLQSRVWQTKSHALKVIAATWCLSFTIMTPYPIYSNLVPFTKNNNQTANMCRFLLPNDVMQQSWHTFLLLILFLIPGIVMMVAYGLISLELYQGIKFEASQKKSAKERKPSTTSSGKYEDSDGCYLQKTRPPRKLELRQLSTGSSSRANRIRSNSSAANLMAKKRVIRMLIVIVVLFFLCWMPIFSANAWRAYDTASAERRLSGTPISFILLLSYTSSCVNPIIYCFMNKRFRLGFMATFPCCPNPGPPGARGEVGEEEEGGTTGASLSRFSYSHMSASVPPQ
In short: (§1)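 FLIPR functional assay in CHO cells expressing human CCK1R. Agonism expressed as % of the CCK-8 peptide response. Initial screen at 30 µM, with >30% counted as active. Actives then run as full dose–response. EC50 is the geometric mean of at least 2 independent experiments.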

[3] = biological target: T1, Cholecystokinin receptor type A; test: Displacement of [125I]-CCK-8 from human CCK1 receptor expressed in CHO cells after 90 mins by liquid scintillation counting
[4] = biological target: T2, Cholecystokinin receptor type A (Homo sapiens) (UniProt P32238); test: Agonist activity at human CCK1 receptor assessed as increase in CCK8-induced calcium release incubated in dark for 30 mins followed by light incubation for 30 mins measured by FLIPR assay relative to CCK8; assay type: functional; in short: as §1
T2 sequence (whole entry): T1 sequence (P32238 whole entry)

[5] = Free intrinsic clearance in human microsomes; assay type: ADME, Microsome
In short: (§2)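 Intrinsic clearance measured in human liver microsomes. The free value is corrected for microsomal binding.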

[6] = system: Mus musculus; test: Antiobesity in C57Bl/6J mouse assessed as reduction in gall bladder weight at 0.6 mg/kg, po measured after 1 hr relative to control; assay type: functional; parameters: scale not given: the % may be the effect or the level left
[7] = Drug excretion in Sprague-Dawley rat bile at 1 mg/kg, iv measured after 24 hrs; assay type: ADME, organism-based; parameters: dose 1 mg/kg, route intravenous; details: read-out: Ae
In short: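 Bile-cannulated rats dosed iv at 1 mg/kg. Bile collected over 24 h and % of dose excreted into bile determined.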

[8] = Tmax in Sprague-Dawley rat at 6 mg/kg, po; assay type: ADME, organism-based; parameters: dose 6 mg/kg, route oral; details: in vivo
In short: (§3)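 Male Sprague–Dawley rats dosed iv or po. Oral doses given in SDD formulation. Plasma PK parameters reported as mean of n = 3 rats.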

[9] = system: Plasma; test: Plasma clearance in Sprague-Dawley rat at 0.3 mg/kg, iv; assay type: ADME, organism-based; parameters: dose 0.3 mg/kg, route intravenous; details: in vivo; in short: as §3
[10] = Bioavailability in Sprague-Dawley rat portal system; assay type: ADME, organism-based
[11] = system: Blood; test: Drug level in C57Bl/6J mouse blood at 0.6 mg/kg; assay type: ADME, organism-based; parameters: dose 0.6 mg/kg; details: in vivo
[12] = Drug level in C57Bl/6J mouse bile at 0.6 mg/kg; assay type: ADME, organism-based; parameters: dose 0.6 mg/kg; details: in vivo
[13] = Cmax in Sprague-Dawley rat plasma at 6 mg/kg, po; assay type: ADME, organism-based; parameters: dose 6 mg/kg, route oral; in short: as §3
[14] = fCmax in Sprague-Dawley rat portal system; assay type: ADME
[15] = system: Mus musculus; test: Antiobesity in C57Bl/6J mouse assessed as decrease in food intake at 0.2 mg/kg, po measured after 2 hr relative to control; assay type: functional; parameters: scale not given: the % may be the effect or the level left
In short: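 Mice fasted overnight, then refed. Compound given orally in SDD formulation at increasing doses. Food intake measured at 2 h against vehicle-treated mice. Minimally efficacious dose defined as significant inhibition (p <0.05).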

[16] = system: Rattus norvegicus; test: fCmax in Sprague-Dawley rat at 6 mg/kg, po; assay type: ADME, organism-based; parameters: dose 6 mg/kg, route oral; details: in vivo; in short: as §3
[17] = system: Rattus norvegicus; test: Toxicity in Sprague-Dawley rat assessed as gastrointestinal side-effects at 2 to 6 mg/kg, po; assay type: organism-based; parameters: dose 2-6 mg/kg, route oral; details: in vivo
In short: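 Diet-induced obese rats dosed orally at 2 and 6 mg/kg for 5 days and monitored for gastrointestinal side-effects.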

[18] = Oral bioavailability in Sprague-Dawley rat at 6 mg/kg; assay type: ADME, organism-based; details: in vivo; in short: as §3
[19] = system: Rattus norvegicus; test: Antiobesity in diet-induced obese Sprague-Dawley rat assessed as decrease in body weight gain at 6 mg/kg, po measured after 5 days; assay type: functional; parameters: scale not given: the % may be the effect or the level left
[20] = AUC (0 to last) in Sprague-Dawley rat at 6 mg/kg, po; assay type: ADME, organism-based; parameters: dose 6 mg/kg, route oral, time 0 - last; details: plasma; in short: as §3
[21] = AUC (0 to last) in Sprague-Dawley rat at 0.3 mg/kg, iv; assay type: ADME, organism-based; parameters: time 0 - last, dose 0.3 mg/kg, route intravenous; details: plasma; in short: as §3
[22] = system: Mus musculus; test: Antiobesity in C57Bl/6J mouse assessed as reduction in gall bladder weight at 0.2 mg/kg, po measured after 24 hr relative to control; assay type: functional; parameters: scale not given: the % may be the effect or the level left
[23] = system: Rattus norvegicus; test: Antiobesity in diet-induced obese Sprague-Dawley rat assessed as decrease in food intake at 6 mg/kg, po measured after 5 days relative to control; assay type: functional; parameters: scale not given: the % may be the effect or the level left
[24] = system: Rattus norvegicus; test: Antiobesity in diet-induced obese Sprague-Dawley rat assessed as decrease in food intake at 2 mg/kg, po measured after 5 days relative to control; assay type: functional; parameters: scale not given: the % may be the effect or the level left
[25] = Volume of distribution at steady state in Sprague-Dawley rat at 0.3 mg/kg, iv; assay type: ADME, organism-based; parameters: dose 0.3 mg/kg, route intravenous; details: in vivo, read-out: Vdss; in short: as §3
[26] = system: Rattus norvegicus; test: Antiobesity in diet-induced obese Sprague-Dawley rat assessed as decrease in body weight gain at 2 mg/kg, po measured after 5 days; assay type: functional; parameters: scale not given: the % may be the effect or the level left
[27] = Half life in Sprague-Dawley rat at 0.3 mg/kg, iv; assay type: ADME, organism-based; parameters: dose 0.3 mg/kg, route intravenous; details: in vivo; in short: as §3
[28] = Intrinsic clearance in human microsomes; assay type: ADME, Microsome; in short: as §2
[29] = Solubility of the compound in phosphate buffer; assay type: physicochemical
[30] = system: Liver; test: Clearance in rat liver; assay type: ADME, organism-based; details: in vivo
[31] = Ratio free drug level in gut to portal system of Sprague-Dawley rat at 10 mg/kg, po administered as single dose measured after 4 hrs; assay type: ADME, organism-based; parameters: dose 10 mg/kg, route oral
In short: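 Single oral dose to rats. Gut and portal drug exposures were measured at 2 h and 4 h post-dose and corrected for non-specific binding to give free concentrations. The free gut to free portal ratio was then calculated at each time point.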

[32] = Bioavailability in rat portal system; assay type: ADME, organism-based
[33] = system: Plasma; test: Plasma clearance in Sprague-Dawley rat at 3 mg/kg, iv; assay type: ADME, organism-based; parameters: dose 3 mg/kg, route intravenous; details: in vivo
[34] = system: Mus musculus; test: Antiobesity in C57Bl/6J mouse assessed as reduction in gall bladder weight at 2 mg/kg, po measured after 24 hr relative to control; assay type: functional; parameters: scale not given: the % may be the effect or the level left

CC(C)N(Cc1ccccc1)C(=O)CN1C(=O)[C@@H](Cc2n[nH]c3ccccc23)c2nnc(-c3ccccc3)n2-c2ccccc21
logD ([1]; read-out: logD): 4.7
pEC50 [2]: 6.42
pIC50 [3]: 7.42
Efficacy [4]: 72%

O=C1[C@@H](Cc2n[nH]c3ccccc23)c2nnc(-c3ccccc3)n2-c2ccccc2N1CC(=O)N1CCCCC1Cc1ccccc1 (some centres not stated)
logD ([1]; read-out: logD): 4.6
CL free [5]: 846 µL/min/mg
pEC50 [2]: 7.89
pIC50 [3]: 7.44
Activity [6]: 91%
Efficacy [4]: 103%
dose excreted at 24 h [7]: 0.32%

Cc1cccc(CC2CCCCN2C(=O)CN2C(=O)[C@@H](Cc3n[nH]c4ccccc34)c3nnc(-c4ccccc4)n3-c3ccccc32)c1 (some centres not stated)
logD ([1]; read-out: logD): 5.1
pEC50 [2]: 6.17
pIC50 [3]: 7.06
Efficacy [4]: 75%

Cc1cc(C)cc(C[C@H]2CCCCN2C(=O)CN2C(=O)[C@@H](Cc3n[nH]c4ccccc34)c3nnc(-c4ccccc4)n3-c3ccccc32)c1
Tmax [8]: 0.25 h
clearance [9]: 176 mL/min/kg
bioavailability [10]: 0.56%
Drug uptake [11]: Not Active
Drug uptake [12]: Not Active
logD ([1]; read-out: logD): 5.6
Cmax [13]: 0.46 ng/mL
CL free [5]: 2300 µL/min/mg
fCmax [14]: 0.063 nM
Activity [15]: 34%
fCmax [16]: 0.014 nM
Activity [17]: Non-toxic
Activity [6]: 89%
bioavailability [18]: 0.13%
Activity [19]: 44%
Efficacy [4]: 89%
AUC(0-t) [20]: 0.74 ng·h/mL
AUC(0-t) [21]: 29 ng·h/mL
Activity [22]: 19%
Activity [23]: 25%
dose excreted at 24 h [7]: 0.044%
Activity [24]: 19%
Vd [25]: 17.6 L/kg
Activity [26]: 22%
half-life [27]: 2.04 h

COCCC1CCCCN1C(=O)CN1C(=O)C(Cc2c[nH]c3ccccc23)c2nnc(-c3ccccc3)n2-c2ccccc21 (mixture of isomers)
pEC50 [2]: 7.28
pIC50 [3]: 7.31
clearance [28]: > 300 µL/min/mg
Efficacy [4]: 97%

CCC1CCCCN1C(=O)CN1C(=O)C(Cc2c[nH]c3ccccc23)c2nnc(-c3ccccc3)n2-c2ccccc21 (mixture of isomers)
pEC50 [2]: 6.40
pIC50 [3]: 7.43
clearance [28]: > 300 µL/min/mg
Efficacy [4]: 78%

O=C(CN1C(=O)C(Cc2c[nH]c3ccccc23)c2nnc(-c3ccccc3)n2-c2ccccc21)N1CCC(Cc2ccccc2)C1 (mixture of isomers)
pEC50 [2]: 5.88
pIC50 [3]: 7.16
clearance [28]: 148 µL/min/mg
Efficacy [4]: 85%

O=C1C(Cc2c[nH]c3ccccc23)c2nnc(-c3ccccc3)n2-c2ccccc2N1CC(=O)N1CCCC1Cc1ccccn1 (mixture of isomers)
pEC50 [2]: 6.25
pIC50 [3]: 6.43
clearance [28]: 212 µL/min/mg
Efficacy [4]: 86%

O=C1C(Cc2c[nH]c3ccccc23)c2nnc(-c3ccccc3)n2-c2ccccc2N1CC(=O)N1CCCCC1c1ccccc1 (mixture of isomers)
pEC50 [2]: 5.78
pIC50 [3]: 6.61
Efficacy [4]: 87%

O=C1C(Cc2c[nH]c3ccccc23)c2nnc(-c3ccccc3)n2-c2ccccc2N1CC(=O)N1CCCC1c1ccccc1 (mixture of isomers)
pEC50 [2]: 5.67
pIC50 [3]: 6.77
Efficacy [4]: 83%

CC(C)C1CCCCN1C(=O)CN1C(=O)C(Cc2c[nH]c3ccccc23)c2nnc(-c3ccccc3)n2-c2ccccc21 (mixture of isomers)
pEC50 [2]: 6.31
pIC50 [3]: 7.10
clearance [28]: 220 µL/min/mg
Efficacy [4]: 95%

O=C1C(Cc2c[nH]c3ccccc23)c2nnc(-c3ccccc3)n2-c2ccccc2N1CC(=O)N1CCCCC1Cc1ccccc1 (mixture of isomers)
pEC50 [2]: 7.07
pIC50 [3]: 7.35
clearance [28]: 146 µL/min/mg
Efficacy [4]: 78%

O=C1C(Cc2c[nH]c3ccccc23)c2nnc(-c3ccccc3)n2-c2ccccc2N1CC(=O)N1CCCCC1CC1CCCCC1 (mixture of isomers)
pEC50 [2]: 6.59
pIC50 [3]: 8.37
clearance [28]: 76 µL/min/mg
Efficacy [4]: 88%

O=C1C(Cc2c[nH]c3ccccc23)c2nnc(-c3ccccc3)n2-c2ccccc2N1CC(=O)N1CCCCC1Cc1ccccn1 (mixture of isomers)
pEC50 [2]: 7.50
pIC50 [3]: 7.03
clearance [28]: 114 µL/min/mg
Efficacy [4]: 105%

O=C1C(Cc2c[nH]c3ccccc23)c2nnc(-c3ccccc3)n2-c2ccccc2N1CC(=O)N1CCCCC1Cc1ccncc1 (mixture of isomers)
pEC50 [2]: 6.38
pIC50 [3]: 6.47
clearance [28]: 111 µL/min/mg
Efficacy [4]: 89%

COCCC1CCCCN1C(=O)CN1C(=O)[C@@H](Cc2n[nH]c3ccccc23)c2nnc(-c3ccccc3)n2-c2ccccc21 (single isomer, unassigned)
logD ([1]; read-out: logD): 3.1
CL free [5]: 154 µL/min/mg
pEC50 [2]: 8.57
pIC50 [3]: 8.00
Activity [6]: 85%
Efficacy [4]: 100%
dose excreted at 24 h [7]: 0.26%

CC(C)N(Cc1ccccc1)C(=O)CN1C(=O)[C@@H](Cc2c[nH]c3ccccc23)c2nnc(-c3ccccc3)n2-c2ccccc21 [CE-326597]
Tmax [8]: 1.33 h
solubility [29]: Insoluble
CLH [30]: 47 mL/min/kg
Kp uu at 4 h [31]: 65
logD [1]: 4.9
CL free [5]: 597 µL/min/mg
bioavailability [32]: 9%
clearance [33]: 41.7 mL/min/kg
Activity [6]: 91%
clearance [28]: 199 µL/min/mg
Efficacy [4]: 95%
Activity [34]: 27.5%
dose excreted at 24 h [7]: 0.04%
